According to ChEMBL document CHEMBL5034051, “Proteome-wide Identification of Off-Targets of a Potent EGFRL858R/T790M Mutant Inhibitor” (ACS Med Chem Lett, 2022):
One block for each compound: values may come before it. Activity calls are given as the source filed them. The calls are words filed in the database; no cut-off is given here.

Tests used:
[1] = target: T1, 5'-nucleotidase domain-containing protein 1 (Homo sapiens) (UniProt Q5TFE4); assay: Thermal stabilization of NT5DC1 in human NCI-H1975 cells assessed as positive shift in melting temperature by CETSA; assay type: cell-based
T1 sequence (whole entry): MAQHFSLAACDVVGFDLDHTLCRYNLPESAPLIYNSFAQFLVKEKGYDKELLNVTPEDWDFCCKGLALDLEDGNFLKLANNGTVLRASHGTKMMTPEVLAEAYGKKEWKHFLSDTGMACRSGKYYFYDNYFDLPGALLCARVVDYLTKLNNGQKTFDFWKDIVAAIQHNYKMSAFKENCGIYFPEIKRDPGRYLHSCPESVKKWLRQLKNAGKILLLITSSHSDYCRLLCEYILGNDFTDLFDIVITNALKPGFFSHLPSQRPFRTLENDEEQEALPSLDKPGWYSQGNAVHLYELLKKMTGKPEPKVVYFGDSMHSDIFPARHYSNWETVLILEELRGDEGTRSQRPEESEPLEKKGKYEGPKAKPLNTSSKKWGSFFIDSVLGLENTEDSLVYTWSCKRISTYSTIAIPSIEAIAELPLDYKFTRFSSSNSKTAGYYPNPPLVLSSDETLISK
How it was run: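 Binding was tested by cellular thermal shift assay in H1975 cells exposed to the compounds. NT5DC1 stabilization was read as a shift in melting temperature.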

[2] = test system: NCI-H1975; assay: Antiproliferative activity against human NCI-H1975 cells harboring EGFR T790M mutant assessed as reduction in cell viability measured after 72 hrs by CCK8 assay; assay type: functional, cell-based; conditions: NCI-H1975, 72 h
How it was run: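 H1975 NSCLC cells, which carry EGFR T790M, were used in a cell-based CCK8 antiproliferation assay. IC50 values were reported.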

[3] = test system: NCI-H1975; assay: Antiproliferative activity against NT5DC1 knockdown human NCI-H1975 cells assessed as reduction in cell viability incubated for 48 hrs by CCK8 assay; assay type: functional, cell-based
How it was run: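 NT5DC1 was knocked down in H1975 cells with siRNA, with scrambled siRNA as the negative control. Knockdown was checked by Western blot. Cells with or without knockdown were exposed to a range of compound concentrations, and viability was read out against DMSO-treated controls.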

[4] = target: Epidermal growth factor receptor (Homo sapiens, UniProt P00533, T790M); assay: Inhibition of EGFR T790M mutant (unknown origin) using Poly (Glu, Tyr)4:1 as substrate by spectrophotometry
[5] = target: T1, 5'-nucleotidase domain-containing protein 1 (Homo sapiens); assay: Binding affinity to NT5DC1 in human HeLa cells at 1 uM by Western blot analysis; assay type: cell-based
How it was run: (§1)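 Live cancer cells were labelled in situ with the 1 μM alkyne probe, clicked to TAMRA-azide and resolved by SDS-PAGE with fluorescence scanning. NT5DC1 expression in each line was measured separately by Western blot.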

[6] = target: T1, 5'-nucleotidase domain-containing protein 1 (Homo sapiens); assay: Binding affinity to NT5DC1 in human MCF7 cells at 1 uM by Western blot analysis; assay type: cell-based; how it was run: as §1
[7] = target: T1, 5'-nucleotidase domain-containing protein 1 (Homo sapiens); assay: Binding affinity to NT5DC1 in human MDA-MB-453 cells at 1 uM by Western blot analysis
[8] = target: Epidermal growth factor receptor (Homo sapiens) (UniProt P00533); assay: Inhibition of EGFR in human NCI-H1975 cells by pull down/Western blot analysis; assay type: cell-based
How it was run: (§2)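 H1975 cells were treated with the probe, and the lysate was clicked to a biotin tag and enriched on streptavidin beads. The pulled-down proteins were then detected by Western blot with antibodies to EGFR and NT5DC1.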

[9] = target: T1, 5'-nucleotidase domain-containing protein 1 (Homo sapiens); assay: Inhibition of NT5DC1 in human NCI-H1975 cells by pull down/Western blot analysis; assay type: cell-based; how it was run: as §2
[10] = target: T1, 5'-nucleotidase domain-containing protein 1 (Homo sapiens); assay: Binding affinity to NT5DC1 in human NCI-H1299 cells at 1 uM by Western blot analysis; assay type: cell-based; how it was run: as §1
[11] = target: T1, 5'-nucleotidase domain-containing protein 1 (Homo sapiens); assay: Binding affinity to NT5DC1 in human MV4-11 cells at 1 uM by Western blot analysis; assay type: cell-based; how it was run: as §1
[12] = target: Mitochondrial antiviral-signaling protein (Homo sapiens) (UniProt Q7Z434); assay: Binding affinity to MAVS in human NCI-H1975 cells at 5 uM by pull down/LC-MS/MS analysis; assay type: cell-based
How it was run: (§3)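 Live H1975 cells were incubated for 1 h with the 5 μM alkyne probe, with or without 5× parent inhibitor as competitor. Cells were lysed and clicked by CuAAC to a biotin-TAMRA-azide tag. Proteins were enriched on streptavidin beads, checked by in-gel fluorescence, trypsin-digested and run on LC-MS/MS with label-free quantification. Hits were kept if log2 enrichment (probe/DMSO) was >3, −log10 p was >2 and probe LFQ intensity was >1 × 10^7.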

[13] = target: DNA replication licensing factor MCM2 (Homo sapiens) (UniProt P49736); assay: Binding affinity to MCM2 in human NCI-H1975 cells at 5 uM by pull down/LC-MS/MS analysis; assay type: cell-based; how it was run: as §3
[14] = Drug uptake in cytosol of human NCI-H1975 cells assessed as fluorescence signal at 5 uM incubated for 1 hrs by fluorescence microscopy; assay type: ADME, subcellular
How it was run: (§4)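 Live H1975 cells were incubated for 1 h with the 5 μM alkyne probe, with or without parent inhibitor, against DMSO controls. Cells were then fixed, permeabilized, clicked with TAMRA-azide and imaged by fluorescence microscopy, with excitation at 550 nm for the probe channel.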

[15] = test system: NCI-H1975; assay: Binding affinity to MAP4 in human NCI-H1975 cells at 5 uM by pull down/LC-MS/MS analysis; assay type: cell-based; how it was run: as §3
[16] = Drug uptake in nucleus of human NCI-H1975 cells assessed as fluorescence signal at 5 uM incubated for 1 hrs by fluorescence microscopy; assay type: ADME, cell-based; conditions: nci-h1975, 1 h; how it was run: as §4
[17] = target: T1, 5'-nucleotidase domain-containing protein 1 (Homo sapiens); assay: Binding affinity to NT5DC1 in human Huh-7 cells at 1 uM by Western blot analysis; assay type: cell-based; how it was run: as §1
[18] = target: Epidermal growth factor receptor (Homo sapiens) (UniProt P00533); assay: Binding affinity to EGFR in human NCI-H1975 cells at 5 uM by pull down/LC-MS/MS analysis; assay type: cell-based; how it was run: as §3
[19] = test system: NCI-H1975; assay: Binding affinity to RPS19 in human NCI-H1975 cells at 5 uM by pull down/LC-MS/MS analysis; assay type: cell-based; how it was run: as §3
[20] = target: T1, 5'-nucleotidase domain-containing protein 1 (Homo sapiens); assay: Binding affinity to NT5DC1 in human NCI-H1975 cells at 5 uM by pull down/LC-MS/MS analysis; assay type: cell-based; how it was run: as §3
[21] = target: Trifunctional enzyme subunit alpha, mitochondrial (Homo sapiens) (UniProt P40939); assay: Binding affinity to HADHA in human NCI-H1975 cells at 5 uM by pull down/LC-MS/MS analysis; assay type: cell-based; how it was run: as §3
Trifunctional enzyme subunit alpha, mitochondrial (Homo sapiens), sequence (P40939 whole entry): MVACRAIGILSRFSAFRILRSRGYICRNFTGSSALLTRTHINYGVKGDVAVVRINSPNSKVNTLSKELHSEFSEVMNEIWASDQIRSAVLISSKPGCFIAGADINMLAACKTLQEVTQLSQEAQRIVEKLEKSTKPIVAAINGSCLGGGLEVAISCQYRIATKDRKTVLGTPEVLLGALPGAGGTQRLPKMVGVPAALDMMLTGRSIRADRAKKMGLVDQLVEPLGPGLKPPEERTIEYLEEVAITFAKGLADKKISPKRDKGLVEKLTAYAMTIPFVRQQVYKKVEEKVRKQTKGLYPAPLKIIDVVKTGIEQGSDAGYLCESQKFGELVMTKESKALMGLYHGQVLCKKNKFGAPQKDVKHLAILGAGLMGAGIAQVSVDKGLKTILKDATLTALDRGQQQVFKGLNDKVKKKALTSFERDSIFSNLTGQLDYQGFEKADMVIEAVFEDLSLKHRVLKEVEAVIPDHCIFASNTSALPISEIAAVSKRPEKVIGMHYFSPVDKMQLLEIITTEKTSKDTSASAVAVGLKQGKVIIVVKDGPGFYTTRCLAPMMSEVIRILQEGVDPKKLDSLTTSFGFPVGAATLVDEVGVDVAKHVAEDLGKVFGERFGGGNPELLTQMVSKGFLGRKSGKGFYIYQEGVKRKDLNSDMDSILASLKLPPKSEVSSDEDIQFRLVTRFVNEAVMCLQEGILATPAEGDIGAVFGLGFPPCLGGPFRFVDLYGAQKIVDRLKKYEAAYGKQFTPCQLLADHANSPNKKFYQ

Epidermal growth factor receptor, sequence (P00533 25-1210 T790M limits assumed): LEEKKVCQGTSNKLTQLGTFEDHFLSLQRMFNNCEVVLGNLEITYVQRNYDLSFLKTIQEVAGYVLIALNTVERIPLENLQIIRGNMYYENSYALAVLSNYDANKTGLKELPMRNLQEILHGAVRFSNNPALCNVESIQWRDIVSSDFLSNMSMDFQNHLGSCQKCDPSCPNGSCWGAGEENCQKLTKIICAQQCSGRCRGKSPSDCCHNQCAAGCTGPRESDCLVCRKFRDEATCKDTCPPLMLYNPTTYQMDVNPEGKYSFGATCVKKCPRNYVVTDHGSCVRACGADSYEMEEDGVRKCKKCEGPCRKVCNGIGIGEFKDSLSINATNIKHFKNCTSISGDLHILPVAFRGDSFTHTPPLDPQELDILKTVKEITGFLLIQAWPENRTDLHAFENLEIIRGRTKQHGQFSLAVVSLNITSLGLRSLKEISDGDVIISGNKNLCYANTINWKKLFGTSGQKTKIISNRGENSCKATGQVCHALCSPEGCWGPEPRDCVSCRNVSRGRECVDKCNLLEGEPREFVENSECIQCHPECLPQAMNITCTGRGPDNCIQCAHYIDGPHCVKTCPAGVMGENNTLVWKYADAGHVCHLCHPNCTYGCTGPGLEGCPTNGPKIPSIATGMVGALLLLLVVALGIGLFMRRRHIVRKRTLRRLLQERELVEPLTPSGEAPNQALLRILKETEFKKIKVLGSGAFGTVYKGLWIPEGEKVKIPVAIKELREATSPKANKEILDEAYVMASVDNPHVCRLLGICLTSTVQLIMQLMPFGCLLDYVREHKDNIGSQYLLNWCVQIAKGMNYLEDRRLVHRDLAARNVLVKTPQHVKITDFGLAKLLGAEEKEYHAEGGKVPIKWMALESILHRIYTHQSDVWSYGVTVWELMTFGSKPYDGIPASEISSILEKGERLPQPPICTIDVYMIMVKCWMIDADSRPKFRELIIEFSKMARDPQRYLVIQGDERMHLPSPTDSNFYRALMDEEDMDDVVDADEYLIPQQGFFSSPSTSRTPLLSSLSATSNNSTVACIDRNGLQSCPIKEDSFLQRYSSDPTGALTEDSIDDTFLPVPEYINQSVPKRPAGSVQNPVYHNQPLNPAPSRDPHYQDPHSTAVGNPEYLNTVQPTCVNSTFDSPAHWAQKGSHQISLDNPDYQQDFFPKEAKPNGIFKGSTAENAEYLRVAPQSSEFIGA
Epidermal growth factor receptor (Homo sapiens), sequence (P00533 whole entry): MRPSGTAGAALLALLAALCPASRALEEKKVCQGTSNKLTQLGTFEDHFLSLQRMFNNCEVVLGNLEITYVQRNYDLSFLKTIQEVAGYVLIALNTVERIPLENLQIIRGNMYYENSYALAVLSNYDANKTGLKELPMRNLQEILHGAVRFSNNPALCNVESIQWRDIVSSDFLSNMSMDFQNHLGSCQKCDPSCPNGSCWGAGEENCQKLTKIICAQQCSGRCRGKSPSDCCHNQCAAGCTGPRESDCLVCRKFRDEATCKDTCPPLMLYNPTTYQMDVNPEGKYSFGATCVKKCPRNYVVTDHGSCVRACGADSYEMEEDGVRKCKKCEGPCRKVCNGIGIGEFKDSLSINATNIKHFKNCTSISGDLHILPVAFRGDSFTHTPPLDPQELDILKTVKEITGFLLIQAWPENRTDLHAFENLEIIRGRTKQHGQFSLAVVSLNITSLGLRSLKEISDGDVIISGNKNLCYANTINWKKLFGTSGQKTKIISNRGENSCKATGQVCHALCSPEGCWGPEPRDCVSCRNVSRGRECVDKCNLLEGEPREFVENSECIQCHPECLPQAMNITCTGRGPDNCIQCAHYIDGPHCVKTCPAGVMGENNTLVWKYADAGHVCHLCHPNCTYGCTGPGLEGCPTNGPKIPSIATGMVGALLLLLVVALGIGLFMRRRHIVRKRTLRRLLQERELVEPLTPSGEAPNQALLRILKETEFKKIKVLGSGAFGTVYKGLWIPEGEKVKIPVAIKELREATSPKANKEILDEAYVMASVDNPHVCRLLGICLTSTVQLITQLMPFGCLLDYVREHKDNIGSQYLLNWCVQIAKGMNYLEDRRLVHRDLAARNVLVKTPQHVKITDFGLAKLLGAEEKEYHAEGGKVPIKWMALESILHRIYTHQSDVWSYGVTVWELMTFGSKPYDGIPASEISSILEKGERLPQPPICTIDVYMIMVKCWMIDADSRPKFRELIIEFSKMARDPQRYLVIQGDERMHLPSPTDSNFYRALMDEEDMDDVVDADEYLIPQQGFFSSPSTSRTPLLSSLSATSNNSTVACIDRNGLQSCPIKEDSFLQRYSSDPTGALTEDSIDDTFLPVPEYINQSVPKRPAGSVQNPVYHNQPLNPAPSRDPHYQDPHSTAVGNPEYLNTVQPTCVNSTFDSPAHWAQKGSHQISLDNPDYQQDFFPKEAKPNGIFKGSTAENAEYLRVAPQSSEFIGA
DNA replication licensing factor MCM2 (Homo sapiens), sequence (P49736 whole entry): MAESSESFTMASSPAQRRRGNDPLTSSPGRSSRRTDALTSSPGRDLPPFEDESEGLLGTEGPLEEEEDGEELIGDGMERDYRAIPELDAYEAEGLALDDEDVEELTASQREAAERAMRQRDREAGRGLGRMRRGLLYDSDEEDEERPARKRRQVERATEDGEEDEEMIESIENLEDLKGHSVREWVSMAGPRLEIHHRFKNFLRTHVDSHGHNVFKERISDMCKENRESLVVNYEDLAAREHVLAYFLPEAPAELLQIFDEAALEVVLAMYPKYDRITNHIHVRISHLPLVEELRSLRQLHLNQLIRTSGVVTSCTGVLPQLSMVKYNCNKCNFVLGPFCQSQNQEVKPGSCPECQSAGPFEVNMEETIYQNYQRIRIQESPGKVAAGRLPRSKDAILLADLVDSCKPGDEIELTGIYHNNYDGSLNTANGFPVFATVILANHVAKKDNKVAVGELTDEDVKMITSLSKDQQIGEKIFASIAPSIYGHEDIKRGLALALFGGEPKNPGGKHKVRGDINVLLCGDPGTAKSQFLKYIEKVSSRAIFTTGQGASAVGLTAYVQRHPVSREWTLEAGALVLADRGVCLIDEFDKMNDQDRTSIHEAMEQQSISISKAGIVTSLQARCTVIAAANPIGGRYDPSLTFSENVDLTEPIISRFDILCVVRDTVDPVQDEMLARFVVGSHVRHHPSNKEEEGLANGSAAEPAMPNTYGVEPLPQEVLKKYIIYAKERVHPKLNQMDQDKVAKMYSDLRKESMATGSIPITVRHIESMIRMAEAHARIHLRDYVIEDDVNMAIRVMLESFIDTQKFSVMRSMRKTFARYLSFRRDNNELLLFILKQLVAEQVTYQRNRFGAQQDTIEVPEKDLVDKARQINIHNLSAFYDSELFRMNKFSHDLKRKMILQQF
Mitochondrial antiviral-signaling protein (Homo sapiens), sequence (Q7Z434 whole entry): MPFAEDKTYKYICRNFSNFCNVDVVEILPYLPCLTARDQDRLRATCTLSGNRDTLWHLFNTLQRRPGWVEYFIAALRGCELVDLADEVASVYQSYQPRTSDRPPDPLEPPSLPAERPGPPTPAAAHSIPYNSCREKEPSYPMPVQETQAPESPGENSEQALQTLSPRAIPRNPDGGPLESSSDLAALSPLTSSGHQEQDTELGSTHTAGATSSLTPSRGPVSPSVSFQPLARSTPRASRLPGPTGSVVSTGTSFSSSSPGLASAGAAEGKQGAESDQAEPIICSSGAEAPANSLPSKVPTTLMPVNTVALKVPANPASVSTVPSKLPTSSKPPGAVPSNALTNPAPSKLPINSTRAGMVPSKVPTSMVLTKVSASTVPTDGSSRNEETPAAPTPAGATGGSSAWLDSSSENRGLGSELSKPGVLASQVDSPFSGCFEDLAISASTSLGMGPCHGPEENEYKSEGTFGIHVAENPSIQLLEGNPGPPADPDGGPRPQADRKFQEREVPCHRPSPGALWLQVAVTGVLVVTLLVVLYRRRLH

Activity [1]: Active
IC50 [2]: 130 nM
IC50 [4]: 5.27 nM
Structure (SMILES): C=CC(=O)Nc1cccc(-n2c(=O)cc(C)c3cnc(Nc4ccc(N5CCN(C)CC5)cc4OC)nc32)c1
Activity [3]: Active

Activity [5]: Active
Activity [1]: Active
Activity [6]: Active
IC50 [2]: 820 nM
Activity [7]: Active
inhibition [8]: Active
inhibition [9]: Active
Activity [10]: Active
Activity [11]: Active
Activity [12]: Active
Activity [13]: Active
Drug uptake [14]: Active
Drug uptake [16]: Not Active
Activity [17]: Active
Activity [18]: Active
Activity [20]: Active
IC50 [4]: 8.04 nM
Activity [21]: Active
Structure (SMILES): C#CCN1CCN(c2ccc(Nc3ncc4c(C)cc(=O)n(-c5cccc(NC(=O)C=C)c5)c4n3)c(OC)c2)CC1
Activity [3]: Active
Activity [15]: Active
Activity [19]: Active

IC50 [2]: 370 nM
Structure (SMILES): CN(C)C/C=C/C(=O)Nc1cc2c(Nc3ccc(F)c(Cl)c3)ncnc2cc1O[C@H]1CCOC1 [AFATINIB]
